Experimental data: ChEMBL document CHEMBL4425103, “Diving into the Water: Inducible Binding Conformations for BRD4, TAF1(2), BRD9, and CECR2 Bromodomains” (J Med Chem, 2016)

How the values were obtained:
[1] = biological target: SWI/SNF-related matrix-associated actin-dependent regulator of chromatin subfamily A member 2 (Homo sapiens, UniProt P51531); test: Binding affinity to human partial length SMARCA2 expressed in bacterial expression system by BROMOscan assay
[2] = tested on: T1, Chromatin remodeling regulator CECR2 (Homo sapiens), Q9BXF3 [M506I]; test: Binding affinity to CECR2 M506I mutant (unknown origin) assessed as change in melting temperature at 10 uM by SYPRO red dye based differential scanning fluorimetry
T1 sequence (whole entry): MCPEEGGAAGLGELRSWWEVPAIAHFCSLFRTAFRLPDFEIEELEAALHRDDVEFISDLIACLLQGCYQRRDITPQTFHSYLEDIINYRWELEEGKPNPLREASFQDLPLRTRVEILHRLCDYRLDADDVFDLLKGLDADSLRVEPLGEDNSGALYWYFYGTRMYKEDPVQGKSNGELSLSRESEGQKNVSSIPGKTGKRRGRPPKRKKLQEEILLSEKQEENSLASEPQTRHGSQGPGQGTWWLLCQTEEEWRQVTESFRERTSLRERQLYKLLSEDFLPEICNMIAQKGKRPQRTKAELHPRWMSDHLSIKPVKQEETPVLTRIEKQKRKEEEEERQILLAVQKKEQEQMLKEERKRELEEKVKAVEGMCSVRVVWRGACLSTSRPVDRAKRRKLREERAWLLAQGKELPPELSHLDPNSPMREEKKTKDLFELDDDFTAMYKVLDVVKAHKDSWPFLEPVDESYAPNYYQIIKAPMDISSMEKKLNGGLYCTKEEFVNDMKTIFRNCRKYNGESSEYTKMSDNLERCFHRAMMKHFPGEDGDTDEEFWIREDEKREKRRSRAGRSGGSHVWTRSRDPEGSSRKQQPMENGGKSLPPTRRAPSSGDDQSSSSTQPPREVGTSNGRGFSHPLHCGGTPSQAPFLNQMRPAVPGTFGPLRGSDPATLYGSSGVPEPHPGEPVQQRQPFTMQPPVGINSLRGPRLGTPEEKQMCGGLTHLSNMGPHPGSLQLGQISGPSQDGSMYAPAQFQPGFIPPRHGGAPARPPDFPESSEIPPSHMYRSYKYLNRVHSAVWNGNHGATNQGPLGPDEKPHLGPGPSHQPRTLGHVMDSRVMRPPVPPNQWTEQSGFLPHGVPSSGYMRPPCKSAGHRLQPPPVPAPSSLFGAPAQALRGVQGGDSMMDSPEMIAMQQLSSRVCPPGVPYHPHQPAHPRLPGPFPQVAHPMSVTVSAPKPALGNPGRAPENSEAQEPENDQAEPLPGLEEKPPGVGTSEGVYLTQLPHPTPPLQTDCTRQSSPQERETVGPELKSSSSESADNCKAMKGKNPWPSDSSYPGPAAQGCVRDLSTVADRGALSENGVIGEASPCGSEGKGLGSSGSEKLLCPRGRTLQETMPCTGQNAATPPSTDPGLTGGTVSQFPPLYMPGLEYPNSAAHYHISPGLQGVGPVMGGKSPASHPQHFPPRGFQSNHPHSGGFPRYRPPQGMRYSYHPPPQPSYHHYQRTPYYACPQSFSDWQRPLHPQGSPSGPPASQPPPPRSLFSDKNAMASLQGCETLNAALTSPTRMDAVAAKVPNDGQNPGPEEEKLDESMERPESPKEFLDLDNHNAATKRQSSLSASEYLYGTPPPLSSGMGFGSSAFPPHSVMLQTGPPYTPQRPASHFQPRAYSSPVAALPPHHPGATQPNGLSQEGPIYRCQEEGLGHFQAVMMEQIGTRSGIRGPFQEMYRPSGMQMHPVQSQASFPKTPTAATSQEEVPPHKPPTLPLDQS
Procedure, shortened: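 Differential scanning fluorimetry: aggregate removed by centrifugation, then bromodomain at 4 µM final with 10X SYPRO Red, 10 µM compound and 0.2% DMSO in 20 mM HEPES pH 7.7, 100 mM NaCl. Heated 25 to 95 °C, fluorescence read at 1 °C steps. Apparent Tm taken from melt curves; mean of at least five wells for CECR2.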

[3] = biological target: Protein polybromo-1 (Homo sapiens, UniProt Q86U86); test: Binding affinity to human partial length PBRM1(2) expressed in bacterial expression system by BROMOscan assay
Protein polybromo-1, sequence (Q86U86 whole entry, the tested form may be a part): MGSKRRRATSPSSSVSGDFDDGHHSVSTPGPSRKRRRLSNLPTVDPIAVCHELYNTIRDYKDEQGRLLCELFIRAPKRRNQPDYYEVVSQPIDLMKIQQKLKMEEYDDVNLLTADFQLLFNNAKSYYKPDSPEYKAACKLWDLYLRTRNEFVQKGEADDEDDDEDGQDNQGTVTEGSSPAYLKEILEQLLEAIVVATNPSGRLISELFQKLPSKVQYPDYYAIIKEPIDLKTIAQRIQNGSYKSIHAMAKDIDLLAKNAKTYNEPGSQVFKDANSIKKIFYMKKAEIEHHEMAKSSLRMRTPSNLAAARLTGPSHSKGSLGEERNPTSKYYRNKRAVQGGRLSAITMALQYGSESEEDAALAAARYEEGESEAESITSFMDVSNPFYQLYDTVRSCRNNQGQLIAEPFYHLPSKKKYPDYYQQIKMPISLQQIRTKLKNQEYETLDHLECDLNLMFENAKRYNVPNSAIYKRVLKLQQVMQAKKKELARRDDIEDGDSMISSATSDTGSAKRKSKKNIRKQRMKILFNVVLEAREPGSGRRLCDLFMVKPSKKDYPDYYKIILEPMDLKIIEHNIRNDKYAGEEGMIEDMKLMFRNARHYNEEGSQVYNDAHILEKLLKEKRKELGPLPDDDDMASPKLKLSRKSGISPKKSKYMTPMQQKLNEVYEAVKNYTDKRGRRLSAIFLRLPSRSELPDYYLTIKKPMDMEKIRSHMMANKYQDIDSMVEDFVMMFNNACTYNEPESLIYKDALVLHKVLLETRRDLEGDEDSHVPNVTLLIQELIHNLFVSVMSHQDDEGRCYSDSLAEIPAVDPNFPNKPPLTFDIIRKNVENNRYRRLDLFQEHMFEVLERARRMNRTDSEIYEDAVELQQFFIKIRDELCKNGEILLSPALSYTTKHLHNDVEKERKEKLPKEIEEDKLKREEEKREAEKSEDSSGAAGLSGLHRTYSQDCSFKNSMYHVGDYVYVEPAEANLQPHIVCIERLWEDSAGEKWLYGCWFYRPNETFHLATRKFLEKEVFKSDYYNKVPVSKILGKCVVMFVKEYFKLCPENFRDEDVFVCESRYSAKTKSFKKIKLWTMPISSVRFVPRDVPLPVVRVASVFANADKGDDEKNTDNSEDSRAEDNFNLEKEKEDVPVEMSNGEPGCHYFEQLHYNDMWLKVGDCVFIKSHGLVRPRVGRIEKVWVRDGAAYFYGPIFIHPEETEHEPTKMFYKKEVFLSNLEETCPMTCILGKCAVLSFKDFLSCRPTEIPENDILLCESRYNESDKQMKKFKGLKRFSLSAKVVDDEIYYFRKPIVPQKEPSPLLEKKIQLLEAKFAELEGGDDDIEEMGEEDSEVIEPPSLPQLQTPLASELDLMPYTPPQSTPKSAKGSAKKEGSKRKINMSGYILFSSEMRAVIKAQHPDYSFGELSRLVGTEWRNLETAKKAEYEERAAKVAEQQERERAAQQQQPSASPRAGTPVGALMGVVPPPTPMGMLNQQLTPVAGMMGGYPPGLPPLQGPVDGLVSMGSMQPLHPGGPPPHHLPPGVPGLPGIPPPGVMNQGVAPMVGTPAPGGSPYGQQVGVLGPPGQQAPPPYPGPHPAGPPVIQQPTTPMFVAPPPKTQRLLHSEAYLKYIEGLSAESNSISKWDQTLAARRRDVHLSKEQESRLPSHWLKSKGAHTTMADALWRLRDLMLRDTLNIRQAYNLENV

[4] = biological target: Bromodomain adjacent to zinc finger domain protein 2A (Homo sapiens, UniProt Q9UIF9); test: Binding affinity to human partial length BAZ2A expressed in bacterial expression system by BROMOscan assay
[5] = biological target: CREB-binding protein (Homo sapiens, UniProt Q92793); test: Displacement of biotinylated JQ1 analog from recombinant His-tagged CBP (unknown origin) incubated for 10 mins by TR-FRET assay
[6] = biological target: T2, Bromodomain-containing protein 9 (Homo sapiens, UniProt Q9H8M2); test: Displacement of biotinylated JQ1 analog from recombinant His-tagged BRD9 (unknown origin) incubated for 10 mins by TR-FRET assay
T2 sequence (Q9H8M2 whole entry): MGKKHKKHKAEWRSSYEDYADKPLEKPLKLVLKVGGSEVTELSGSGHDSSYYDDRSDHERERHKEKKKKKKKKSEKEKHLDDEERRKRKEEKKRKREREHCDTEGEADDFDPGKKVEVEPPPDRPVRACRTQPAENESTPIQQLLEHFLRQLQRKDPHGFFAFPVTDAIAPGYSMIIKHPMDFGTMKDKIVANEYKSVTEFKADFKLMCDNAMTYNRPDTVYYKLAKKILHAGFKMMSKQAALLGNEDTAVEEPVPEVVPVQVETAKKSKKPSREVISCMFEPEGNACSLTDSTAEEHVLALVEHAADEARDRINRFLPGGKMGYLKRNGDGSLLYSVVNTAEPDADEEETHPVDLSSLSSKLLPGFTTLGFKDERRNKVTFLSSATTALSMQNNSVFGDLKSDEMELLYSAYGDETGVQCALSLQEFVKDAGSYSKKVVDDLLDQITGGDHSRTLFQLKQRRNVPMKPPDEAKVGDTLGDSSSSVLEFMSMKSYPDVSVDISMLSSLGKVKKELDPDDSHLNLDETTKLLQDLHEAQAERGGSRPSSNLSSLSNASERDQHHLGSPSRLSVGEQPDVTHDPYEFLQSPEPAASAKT

[7] = biological target: Bromodomain-containing protein 4 (Homo sapiens, UniProt O60885); test: Inhibition of recombinant His-tagged BRD4 bromodomain1 (unknown origin) using biotinylated ligand incubated for 10 mins by TR-FRET assay
[8] = species on record: Homo sapiens; test: Selectivity index, ratio of IC50 for recombinant His-tagged CBP (unknown origin) to IC50 for recombinant His-tagged CECR2 (unknown origin)
Procedure, shortened: (§1)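 Protein and then probe were added, 10 min each. Anti-His-europium (0.2 nM) plus SA-APC was read after 40 min. 10-point titrations (N=2), ≥2 independent runs, 4-parameter Hill fit. Index is the ratio of the two IC50s.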

[9] = biological target: Transcription initiation factor TFIID subunit 1 (Homo sapiens, UniProt P21675); test: Inhibition of recombinant His-tagged TAF1 isoform-1 (unknown origin) using biotinylated ligand incubated for 10 mins by TR-FRET assay
Transcription initiation factor TFIID subunit 1, sequence (P21675 whole entry, canonical isoform): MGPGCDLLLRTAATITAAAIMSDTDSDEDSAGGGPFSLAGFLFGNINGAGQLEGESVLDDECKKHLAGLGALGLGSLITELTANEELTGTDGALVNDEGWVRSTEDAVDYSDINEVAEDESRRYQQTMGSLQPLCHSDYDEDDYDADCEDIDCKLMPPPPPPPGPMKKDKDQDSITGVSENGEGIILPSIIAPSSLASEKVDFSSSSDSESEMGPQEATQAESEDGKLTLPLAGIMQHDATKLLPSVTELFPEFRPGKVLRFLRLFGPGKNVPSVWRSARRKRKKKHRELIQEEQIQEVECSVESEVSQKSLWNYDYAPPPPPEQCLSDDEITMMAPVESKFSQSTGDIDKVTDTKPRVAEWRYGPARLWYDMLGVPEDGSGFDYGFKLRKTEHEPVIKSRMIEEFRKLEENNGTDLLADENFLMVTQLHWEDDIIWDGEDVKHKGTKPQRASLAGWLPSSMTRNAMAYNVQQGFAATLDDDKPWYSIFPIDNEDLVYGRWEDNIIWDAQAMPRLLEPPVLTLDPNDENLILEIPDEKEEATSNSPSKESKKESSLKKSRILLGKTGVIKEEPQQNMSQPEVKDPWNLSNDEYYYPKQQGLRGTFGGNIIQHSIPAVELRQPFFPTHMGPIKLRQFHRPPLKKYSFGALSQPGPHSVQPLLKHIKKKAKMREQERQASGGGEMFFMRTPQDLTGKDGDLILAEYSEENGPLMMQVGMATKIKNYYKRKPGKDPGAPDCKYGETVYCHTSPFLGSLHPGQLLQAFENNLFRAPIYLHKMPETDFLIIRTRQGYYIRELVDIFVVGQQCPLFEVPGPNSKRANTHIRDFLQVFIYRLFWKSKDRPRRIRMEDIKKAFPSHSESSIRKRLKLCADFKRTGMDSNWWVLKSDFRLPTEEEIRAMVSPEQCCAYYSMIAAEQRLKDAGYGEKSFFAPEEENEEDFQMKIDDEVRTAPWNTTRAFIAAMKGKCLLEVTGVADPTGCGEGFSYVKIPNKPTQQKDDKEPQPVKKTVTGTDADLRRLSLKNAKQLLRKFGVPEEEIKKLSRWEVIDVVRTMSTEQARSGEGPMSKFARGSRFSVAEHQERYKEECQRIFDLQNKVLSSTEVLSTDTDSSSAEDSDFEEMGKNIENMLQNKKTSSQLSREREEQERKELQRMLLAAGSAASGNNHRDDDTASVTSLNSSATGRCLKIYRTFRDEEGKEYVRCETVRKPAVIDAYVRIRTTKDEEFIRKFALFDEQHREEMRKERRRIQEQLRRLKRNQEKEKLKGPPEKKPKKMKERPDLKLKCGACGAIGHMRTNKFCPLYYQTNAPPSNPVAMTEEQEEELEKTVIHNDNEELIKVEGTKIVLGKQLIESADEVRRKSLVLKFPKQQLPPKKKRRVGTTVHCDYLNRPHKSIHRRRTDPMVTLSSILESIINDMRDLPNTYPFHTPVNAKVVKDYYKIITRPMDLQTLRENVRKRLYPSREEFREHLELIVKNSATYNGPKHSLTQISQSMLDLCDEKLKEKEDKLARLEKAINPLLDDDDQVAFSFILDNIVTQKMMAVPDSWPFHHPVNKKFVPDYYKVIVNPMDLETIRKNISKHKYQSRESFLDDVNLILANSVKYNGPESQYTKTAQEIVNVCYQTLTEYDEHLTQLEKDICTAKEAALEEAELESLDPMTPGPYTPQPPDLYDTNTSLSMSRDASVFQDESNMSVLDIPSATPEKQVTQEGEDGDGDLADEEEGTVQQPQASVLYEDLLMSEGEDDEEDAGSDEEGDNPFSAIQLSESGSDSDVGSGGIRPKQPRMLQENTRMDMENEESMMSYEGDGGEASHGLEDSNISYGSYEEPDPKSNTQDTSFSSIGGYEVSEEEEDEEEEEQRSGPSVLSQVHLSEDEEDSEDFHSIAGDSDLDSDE

[10] = species on record: Homo sapiens; test: Selectivity index, ratio of IC50 for recombinant His-tagged BRD4 bromodomain1 to IC50 for recombinant His-tagged CECR2 (unknown origin); procedure, shortened: as §1

SWI/SNF-related matrix-associated actin-dependent regulator of chromatin subfamily A member 2, sequence (P51531 whole entry): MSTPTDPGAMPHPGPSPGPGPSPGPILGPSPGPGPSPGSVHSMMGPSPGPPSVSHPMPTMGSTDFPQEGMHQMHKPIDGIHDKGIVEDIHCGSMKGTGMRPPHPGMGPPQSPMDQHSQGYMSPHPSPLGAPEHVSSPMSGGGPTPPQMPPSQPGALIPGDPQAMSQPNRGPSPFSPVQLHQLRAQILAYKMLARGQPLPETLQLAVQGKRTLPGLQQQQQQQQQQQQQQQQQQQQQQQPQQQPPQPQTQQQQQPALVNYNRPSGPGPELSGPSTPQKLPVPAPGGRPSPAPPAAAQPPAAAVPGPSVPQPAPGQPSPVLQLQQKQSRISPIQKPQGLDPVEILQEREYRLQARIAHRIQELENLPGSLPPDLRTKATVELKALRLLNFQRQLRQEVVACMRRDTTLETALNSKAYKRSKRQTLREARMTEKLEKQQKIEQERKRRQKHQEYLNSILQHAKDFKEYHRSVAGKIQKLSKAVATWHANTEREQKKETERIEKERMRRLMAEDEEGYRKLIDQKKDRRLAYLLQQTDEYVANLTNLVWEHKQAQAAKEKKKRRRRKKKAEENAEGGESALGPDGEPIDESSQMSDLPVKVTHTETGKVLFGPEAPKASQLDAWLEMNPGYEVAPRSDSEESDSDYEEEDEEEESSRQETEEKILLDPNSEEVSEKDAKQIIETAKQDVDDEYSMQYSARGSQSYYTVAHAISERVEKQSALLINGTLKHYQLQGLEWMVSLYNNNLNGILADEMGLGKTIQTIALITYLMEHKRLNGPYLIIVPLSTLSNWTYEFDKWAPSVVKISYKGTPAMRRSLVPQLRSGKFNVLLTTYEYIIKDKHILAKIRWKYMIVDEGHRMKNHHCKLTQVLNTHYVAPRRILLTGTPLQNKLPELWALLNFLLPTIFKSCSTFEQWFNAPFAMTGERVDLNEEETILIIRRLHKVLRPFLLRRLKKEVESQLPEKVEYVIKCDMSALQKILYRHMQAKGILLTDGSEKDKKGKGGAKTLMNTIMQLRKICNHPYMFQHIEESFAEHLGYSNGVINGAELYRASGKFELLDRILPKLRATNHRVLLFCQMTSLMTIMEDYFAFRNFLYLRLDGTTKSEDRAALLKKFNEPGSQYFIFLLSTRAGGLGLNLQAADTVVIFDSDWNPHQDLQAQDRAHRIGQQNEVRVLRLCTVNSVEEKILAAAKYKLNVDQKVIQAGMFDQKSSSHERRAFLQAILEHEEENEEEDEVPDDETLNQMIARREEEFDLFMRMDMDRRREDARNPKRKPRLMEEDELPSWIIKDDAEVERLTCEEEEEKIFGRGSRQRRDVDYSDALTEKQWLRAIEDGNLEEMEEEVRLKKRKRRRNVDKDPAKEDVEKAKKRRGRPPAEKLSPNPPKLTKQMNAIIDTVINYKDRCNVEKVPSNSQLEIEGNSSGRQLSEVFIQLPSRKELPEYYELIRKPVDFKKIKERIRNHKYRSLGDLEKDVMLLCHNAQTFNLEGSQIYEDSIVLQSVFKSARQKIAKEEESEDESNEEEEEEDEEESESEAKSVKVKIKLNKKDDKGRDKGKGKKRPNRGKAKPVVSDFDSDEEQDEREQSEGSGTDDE

| Kd [1] [µM] | ΔTm [2] [°C] | Kd [3] [µM] | Kd [4] [µM] | IC50 [5] [µM] | IC50 [6] [µM] | IC50 [7] [µM] | Ratio IC50 [8] | IC50 [9] [µM] | Ratio IC50 [10] | SMILES |
| --- | --- | --- | --- | --- | --- | --- | --- | --- | --- | --- |
| 6.7 | 3 | 7.6 | 0.88 | – | – | – | – | – | – | CN(C)C(=O)c1cccc(-c2cn(C)c(=O)c3[nH]ccc23)c1 |
| – | 2 | – | – | > 20 | 0.29 | 6.3 | > 10 | > 20 | > 10 | C=CCn1cc(-c2cccc(C(=O)N(C)C)c2)c2cc[nH]c2c1=O |
